Experimental findings from ChEMBL document CHEMBL3259739, “Synthesis and structure-activity relationship of trisubstituted thiazoles as Cdc7 kinase inhibitors” (Eur J Med Chem, 2014) are described below.

The target in experiment [1] is CDC7/DBF4 (Cell division cycle 7-related protein kinase/Activator of S phase kinase) (Homo sapiens, UniProt O00311). Kind of experiment: Inhibition of Cdc7/Dbf4 (unknown origin)-mediated phosphorylation of MCM2 by protein-A luminescent proximity homogenous assay. It is filed as protein-complex assay.
Sequence of CDC7/DBF4 (Cell division cycle 7-related protein kinase/Activator of S phase kinase) (Q9UBU7 whole entry): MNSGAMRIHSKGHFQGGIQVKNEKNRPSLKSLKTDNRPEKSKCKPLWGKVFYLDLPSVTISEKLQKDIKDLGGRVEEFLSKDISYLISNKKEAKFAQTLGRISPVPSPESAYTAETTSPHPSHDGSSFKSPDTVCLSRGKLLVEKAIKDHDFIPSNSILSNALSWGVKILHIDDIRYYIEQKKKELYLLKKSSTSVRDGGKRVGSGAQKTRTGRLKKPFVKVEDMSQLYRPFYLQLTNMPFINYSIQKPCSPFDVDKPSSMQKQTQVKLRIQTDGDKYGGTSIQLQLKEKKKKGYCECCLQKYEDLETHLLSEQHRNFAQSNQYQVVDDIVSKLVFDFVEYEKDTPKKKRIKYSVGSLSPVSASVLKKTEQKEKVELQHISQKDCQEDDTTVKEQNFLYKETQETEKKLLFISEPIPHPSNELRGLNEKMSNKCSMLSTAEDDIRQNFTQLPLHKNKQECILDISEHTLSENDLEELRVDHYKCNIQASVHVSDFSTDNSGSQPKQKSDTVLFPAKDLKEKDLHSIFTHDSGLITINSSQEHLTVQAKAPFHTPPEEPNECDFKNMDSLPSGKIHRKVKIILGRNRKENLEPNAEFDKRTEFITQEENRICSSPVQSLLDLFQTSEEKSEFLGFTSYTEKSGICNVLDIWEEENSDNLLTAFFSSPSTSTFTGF
Sequence of CDC7/DBF4 (Cell division cycle 7-related protein kinase/Activator of S phase kinase) (O00311 whole entry): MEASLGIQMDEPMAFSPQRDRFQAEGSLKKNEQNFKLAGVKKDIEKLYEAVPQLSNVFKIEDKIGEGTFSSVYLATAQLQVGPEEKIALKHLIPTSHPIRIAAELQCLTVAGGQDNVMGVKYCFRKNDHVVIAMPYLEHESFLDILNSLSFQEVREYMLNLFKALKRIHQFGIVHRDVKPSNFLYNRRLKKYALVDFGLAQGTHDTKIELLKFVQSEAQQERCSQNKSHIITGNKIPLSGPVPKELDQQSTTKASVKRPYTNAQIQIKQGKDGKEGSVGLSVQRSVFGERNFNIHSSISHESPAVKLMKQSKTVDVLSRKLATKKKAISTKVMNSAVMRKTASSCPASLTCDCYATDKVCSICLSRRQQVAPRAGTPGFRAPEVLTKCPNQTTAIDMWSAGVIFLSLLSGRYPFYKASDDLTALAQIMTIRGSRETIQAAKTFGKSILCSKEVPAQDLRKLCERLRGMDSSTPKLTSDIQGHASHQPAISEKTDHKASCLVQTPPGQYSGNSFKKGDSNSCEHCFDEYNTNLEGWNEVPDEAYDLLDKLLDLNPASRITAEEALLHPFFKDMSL
Experiment [2] concerns the target Angiopoietin-1 receptor (Homo sapiens) (UniProt Q02763). The experiment can be described thus: Inhibition of TIE2 (unknown origin) at 1 uM relative to control. To be noted: values are per cent of control. In a few lines: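 KinomeSCAN competitive binding panel of 100 kinases; compounds tested at 1 µM in duplicate; read-out is percent […] control.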
Experiment [3] deals with Tyrosine-protein kinase BTK (Homo sapiens) (UniProt Q06187). The experiment can be described thus: Inhibition of BTK (unknown origin) at 1 uM relative to control; values are per cent of control.
Experiment [4] addresses Mast/stem cell growth factor receptor Kit (Homo sapiens) (UniProt P10721). Kind of experiment: Inhibition of KIT (unknown origin) at 1 uM relative to control; values are per cent of control.
Experiment [5] deals with Tyrosine-protein kinase Lyn (Homo sapiens) (UniProt P07948). The experiment can be described thus: Inhibition of LYN (unknown origin) at 1 uM relative to control; values are per cent of control.
The target in experiment [6] is RAC-beta serine/threonine-protein kinase (Homo sapiens) (UniProt P31751). Kind of experiment: Inhibition of AKT2 (unknown origin) at 1 uM relative to control; values are per cent of control.
The target in experiment [7] is Dual specificity protein kinase CLK4 (Homo sapiens) (UniProt Q9HAZ1). The experiment can be described thus: Inhibition of CLK4 (unknown origin) at 1 uM relative to control; values are per cent of control.
For experiment [8], the target named is Mitogen-activated protein kinase 1 (Homo sapiens) (UniProt P28482). The experiment can be described thus: Inhibition of ERK2 (unknown origin) at 1 uM relative to control; values are per cent of control.
Sequence of Mitogen-activated protein kinase 1 (Homo sapiens) (P28482 whole entry): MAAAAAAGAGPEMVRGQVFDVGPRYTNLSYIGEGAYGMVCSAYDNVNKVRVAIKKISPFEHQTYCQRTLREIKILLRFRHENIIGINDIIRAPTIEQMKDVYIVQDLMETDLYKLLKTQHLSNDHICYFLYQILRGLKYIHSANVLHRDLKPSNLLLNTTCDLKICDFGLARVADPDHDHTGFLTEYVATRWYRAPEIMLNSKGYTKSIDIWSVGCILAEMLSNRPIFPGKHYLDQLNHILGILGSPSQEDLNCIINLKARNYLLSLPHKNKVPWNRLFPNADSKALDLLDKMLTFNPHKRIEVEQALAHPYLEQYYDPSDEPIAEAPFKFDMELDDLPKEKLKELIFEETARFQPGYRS
Experiment [9] deals with Serine/threonine-protein kinase/endoribonuclease IRE1 (Homo sapiens) (UniProt O75460). The experiment can be described thus: Inhibition of ERN1 (unknown origin) at 1 uM relative to control; values are per cent of control.
Sequence of Serine/threonine-protein kinase/endoribonuclease IRE1 (Homo sapiens) (O75460 19-977 limits assumed): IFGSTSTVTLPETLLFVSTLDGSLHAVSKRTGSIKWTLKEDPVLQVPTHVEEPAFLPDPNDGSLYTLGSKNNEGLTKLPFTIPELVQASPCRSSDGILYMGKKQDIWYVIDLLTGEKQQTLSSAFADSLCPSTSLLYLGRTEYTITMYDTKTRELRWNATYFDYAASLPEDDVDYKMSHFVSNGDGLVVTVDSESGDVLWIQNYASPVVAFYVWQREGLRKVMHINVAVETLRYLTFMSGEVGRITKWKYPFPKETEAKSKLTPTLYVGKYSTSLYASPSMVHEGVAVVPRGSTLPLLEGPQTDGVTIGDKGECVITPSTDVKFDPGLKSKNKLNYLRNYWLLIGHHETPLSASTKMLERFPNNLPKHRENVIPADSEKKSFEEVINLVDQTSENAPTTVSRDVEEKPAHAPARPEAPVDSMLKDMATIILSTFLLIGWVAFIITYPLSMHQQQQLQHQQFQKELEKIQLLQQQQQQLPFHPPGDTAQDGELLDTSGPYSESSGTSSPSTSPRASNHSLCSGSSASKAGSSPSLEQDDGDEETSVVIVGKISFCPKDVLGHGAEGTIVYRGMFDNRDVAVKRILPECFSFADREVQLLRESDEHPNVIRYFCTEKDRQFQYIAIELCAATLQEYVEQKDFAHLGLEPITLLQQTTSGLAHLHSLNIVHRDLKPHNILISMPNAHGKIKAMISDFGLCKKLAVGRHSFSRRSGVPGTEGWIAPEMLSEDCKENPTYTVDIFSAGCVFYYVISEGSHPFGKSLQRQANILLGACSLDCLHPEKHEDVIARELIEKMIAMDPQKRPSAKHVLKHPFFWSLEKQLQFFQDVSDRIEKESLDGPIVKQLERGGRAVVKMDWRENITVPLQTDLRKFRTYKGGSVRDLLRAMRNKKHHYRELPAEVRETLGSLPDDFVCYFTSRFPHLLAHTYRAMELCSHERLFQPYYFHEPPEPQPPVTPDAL
Experiment [10] deals with T1, Dual specificity mitogen-activated protein kinase kinase 3 (Homo sapiens) (UniProt P46734).
T1 sequence (whole entry): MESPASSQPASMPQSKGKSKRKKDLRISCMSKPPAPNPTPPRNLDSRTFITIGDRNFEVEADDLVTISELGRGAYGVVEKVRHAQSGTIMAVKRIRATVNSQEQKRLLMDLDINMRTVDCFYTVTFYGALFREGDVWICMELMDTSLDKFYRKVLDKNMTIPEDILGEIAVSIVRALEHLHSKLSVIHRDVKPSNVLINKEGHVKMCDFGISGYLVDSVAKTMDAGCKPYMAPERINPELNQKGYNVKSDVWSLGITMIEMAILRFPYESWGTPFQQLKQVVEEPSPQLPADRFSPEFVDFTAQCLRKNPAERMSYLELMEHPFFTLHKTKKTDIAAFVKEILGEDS
Kind of experiment: Inhibition of MEK3 (unknown origin) at 1 uM relative to control; values are per cent of control.

Experiment [11] addresses T2, Serine/threonine-protein kinase 4 (Homo sapiens) (UniProt Q13043).
T2 sequence (whole entry): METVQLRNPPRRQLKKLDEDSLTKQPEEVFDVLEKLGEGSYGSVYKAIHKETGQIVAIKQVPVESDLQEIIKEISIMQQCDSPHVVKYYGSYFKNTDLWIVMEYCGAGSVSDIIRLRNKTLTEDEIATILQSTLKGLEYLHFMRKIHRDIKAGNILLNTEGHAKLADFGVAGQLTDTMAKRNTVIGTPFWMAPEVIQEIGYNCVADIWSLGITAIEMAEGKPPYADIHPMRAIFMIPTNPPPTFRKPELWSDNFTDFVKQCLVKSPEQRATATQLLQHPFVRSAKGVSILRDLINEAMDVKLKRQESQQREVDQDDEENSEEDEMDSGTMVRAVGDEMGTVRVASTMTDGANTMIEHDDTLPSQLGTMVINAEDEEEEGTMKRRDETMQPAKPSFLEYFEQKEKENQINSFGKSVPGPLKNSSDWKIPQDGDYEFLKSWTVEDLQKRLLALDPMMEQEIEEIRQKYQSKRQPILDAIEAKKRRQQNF
Kind of experiment: Inhibition of MST2 (unknown origin) at 1 uM relative to control; values are per cent of control.

Experiment [12] addresses Fibroblast growth factor receptor 1 (Homo sapiens) (UniProt P11362). The experiment can be described thus: Inhibition of FGFR1 (unknown origin) at 1 uM relative to control; values are per cent of control.
Experiment [13] concerns the target Glycogen synthase kinase-3 beta (Homo sapiens) (UniProt P49841). Kind of experiment: Inhibition of GSK3B (unknown origin) at 1 uM relative to control; values are per cent of control.
Experiment [14] has as its target Calcium/calmodulin-dependent protein kinase type II subunit delta (Homo sapiens) (UniProt Q13557). The experiment can be described thus: Inhibition of CAMK2D (unknown origin) at 1 uM relative to control; values are per cent of control.
For experiment [15], the target named is Casein kinase I isoform delta (Homo sapiens, UniProt P48730). The experiment can be described thus: Inhibition of CSNK1D (unknown origin) at 1 uM relative to control; values are per cent of control.
Experiment [16] has as its target Mitogen-activated protein kinase kinase kinase 1 (Homo sapiens) (UniProt Q13233). Kind of experiment: Inhibition of MAP3K1 (unknown origin) at 1 uM relative to control; values are per cent of control.
Experiment [17] has as its target Casein kinase II subunit alpha (Homo sapiens) (UniProt P68400). The experiment can be described thus: Inhibition of CSNK2A1 (unknown origin) at 1 uM relative to control; values are per cent of control.
Experiment [18] deals with T3, Mitogen-activated protein kinase 12 (Homo sapiens) (UniProt P53778).
T3 sequence (whole entry): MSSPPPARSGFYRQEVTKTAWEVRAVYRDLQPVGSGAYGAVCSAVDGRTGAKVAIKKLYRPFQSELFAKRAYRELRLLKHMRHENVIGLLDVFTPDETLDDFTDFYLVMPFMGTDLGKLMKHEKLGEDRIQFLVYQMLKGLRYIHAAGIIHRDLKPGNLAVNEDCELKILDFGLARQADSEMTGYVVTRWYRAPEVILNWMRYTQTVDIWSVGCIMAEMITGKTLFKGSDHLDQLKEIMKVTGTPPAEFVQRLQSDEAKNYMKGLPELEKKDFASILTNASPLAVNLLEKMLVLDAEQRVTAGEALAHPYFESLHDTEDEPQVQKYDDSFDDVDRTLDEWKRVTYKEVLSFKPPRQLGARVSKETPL
The experiment can be described thus: Inhibition of p38-gamma (unknown origin) at 1 uM relative to control; values are per cent of control.

Sequence of Fibroblast growth factor receptor 1 (Homo sapiens) (P11362 22-822 limits assumed): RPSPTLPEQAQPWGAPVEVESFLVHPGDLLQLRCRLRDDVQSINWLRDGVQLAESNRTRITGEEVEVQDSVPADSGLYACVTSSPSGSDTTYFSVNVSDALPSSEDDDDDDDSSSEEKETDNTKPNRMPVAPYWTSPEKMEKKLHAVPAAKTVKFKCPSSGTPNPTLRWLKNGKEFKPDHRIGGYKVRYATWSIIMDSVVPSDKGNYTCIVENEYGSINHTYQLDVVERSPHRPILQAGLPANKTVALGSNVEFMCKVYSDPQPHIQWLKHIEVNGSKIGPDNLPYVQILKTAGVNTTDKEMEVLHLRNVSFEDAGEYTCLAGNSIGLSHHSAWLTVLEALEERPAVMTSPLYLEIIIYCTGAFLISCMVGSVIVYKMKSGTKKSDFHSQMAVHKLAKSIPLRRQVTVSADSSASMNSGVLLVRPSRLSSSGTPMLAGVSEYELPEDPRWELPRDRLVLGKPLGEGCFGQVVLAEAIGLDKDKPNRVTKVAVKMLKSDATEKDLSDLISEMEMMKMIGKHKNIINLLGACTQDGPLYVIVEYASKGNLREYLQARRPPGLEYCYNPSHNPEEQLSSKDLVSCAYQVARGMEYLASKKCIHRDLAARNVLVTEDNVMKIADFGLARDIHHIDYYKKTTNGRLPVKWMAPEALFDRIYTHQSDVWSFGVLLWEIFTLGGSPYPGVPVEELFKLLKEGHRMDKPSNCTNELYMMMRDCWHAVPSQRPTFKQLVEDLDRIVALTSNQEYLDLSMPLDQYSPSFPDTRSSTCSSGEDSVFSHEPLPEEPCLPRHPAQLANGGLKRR
Sequence of Calcium/calmodulin-dependent protein kinase type II subunit delta (Homo sapiens) (Q13557 whole entry, canonical isoform): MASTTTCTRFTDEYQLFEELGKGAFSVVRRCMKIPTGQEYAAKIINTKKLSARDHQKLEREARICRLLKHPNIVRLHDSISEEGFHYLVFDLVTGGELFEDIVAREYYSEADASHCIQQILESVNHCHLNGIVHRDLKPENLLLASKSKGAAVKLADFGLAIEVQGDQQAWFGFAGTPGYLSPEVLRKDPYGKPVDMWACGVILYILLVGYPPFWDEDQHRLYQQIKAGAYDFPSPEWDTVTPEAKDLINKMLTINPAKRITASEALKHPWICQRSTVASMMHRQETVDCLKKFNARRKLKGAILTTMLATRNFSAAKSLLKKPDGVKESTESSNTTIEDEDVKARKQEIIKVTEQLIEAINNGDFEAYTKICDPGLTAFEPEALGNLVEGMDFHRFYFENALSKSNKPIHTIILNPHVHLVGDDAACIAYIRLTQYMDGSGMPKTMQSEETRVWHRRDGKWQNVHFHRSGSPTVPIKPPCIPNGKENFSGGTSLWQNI
Sequence of Angiopoietin-1 receptor (Homo sapiens) (Q02763 whole entry): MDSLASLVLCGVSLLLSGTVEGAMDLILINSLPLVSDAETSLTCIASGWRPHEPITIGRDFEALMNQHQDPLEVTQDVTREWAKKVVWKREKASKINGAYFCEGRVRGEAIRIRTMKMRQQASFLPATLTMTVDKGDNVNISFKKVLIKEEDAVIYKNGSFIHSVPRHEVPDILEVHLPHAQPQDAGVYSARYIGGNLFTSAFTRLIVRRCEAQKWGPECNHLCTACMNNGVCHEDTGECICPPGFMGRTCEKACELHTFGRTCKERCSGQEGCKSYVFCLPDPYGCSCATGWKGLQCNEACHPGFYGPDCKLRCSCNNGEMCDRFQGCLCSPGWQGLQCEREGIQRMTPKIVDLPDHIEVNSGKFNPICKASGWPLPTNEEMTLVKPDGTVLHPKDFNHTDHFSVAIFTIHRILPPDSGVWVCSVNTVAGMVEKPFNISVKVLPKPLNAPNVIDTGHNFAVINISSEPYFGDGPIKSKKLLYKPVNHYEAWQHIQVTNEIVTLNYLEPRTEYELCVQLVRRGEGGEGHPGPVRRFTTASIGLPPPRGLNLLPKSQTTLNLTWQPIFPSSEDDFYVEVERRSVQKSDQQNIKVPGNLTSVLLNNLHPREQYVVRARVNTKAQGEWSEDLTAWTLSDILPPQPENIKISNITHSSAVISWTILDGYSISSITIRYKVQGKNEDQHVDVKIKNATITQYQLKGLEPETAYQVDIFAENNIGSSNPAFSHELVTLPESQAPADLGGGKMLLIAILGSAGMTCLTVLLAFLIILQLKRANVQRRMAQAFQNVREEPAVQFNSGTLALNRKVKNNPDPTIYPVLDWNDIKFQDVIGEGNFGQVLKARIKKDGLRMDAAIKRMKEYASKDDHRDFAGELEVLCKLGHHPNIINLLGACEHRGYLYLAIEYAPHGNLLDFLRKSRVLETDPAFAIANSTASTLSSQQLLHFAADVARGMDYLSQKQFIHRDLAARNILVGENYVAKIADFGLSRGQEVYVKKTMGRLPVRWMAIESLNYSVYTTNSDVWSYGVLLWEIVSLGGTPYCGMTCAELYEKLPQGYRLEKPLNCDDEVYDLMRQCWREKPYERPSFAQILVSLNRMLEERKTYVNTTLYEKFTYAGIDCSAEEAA

Broadly, the IC50 is the concentration that gives 50% inhibition. `NC(=O)c1sc(-c2ccnc(N)n2)nc1-c1ccc(Cl)cc1Cl` showed an IC50 in experiment [1] of 3.77 nM. This compound showed a residual binding, % of control in [2] of 82%. Further, the residual activity in experiment [3] was determined as 75%; in experiment [4], 75%; in [5], 81%; in experiment [6] it was 100%; in experiment [7] it was 0%; in experiment [8] it was 79%. Also, the residual activity in [9] worked out at 100%; in experiment [10], 25%; in experiment [11] it was 100%; in [12] it was 87%; in experiment [13], 6.4%; in experiment [14], 90%. Also, the residual activity worked out at 0.7% in experiment [15], 97% in [16], 66% in experiment [17] and 65% in experiment [18].
As for `CCOC(=O)c1sc(-c2ccncc2)nc1O`, inhibition in experiment [1] was half-maximal at 323 nM (IC50). Also, the residual binding, % of control in experiment [2] amounted to 67%. The residual activity in experiment [3] was determined as 92%; in [4] it was 100%; in experiment [5] it was 80%; in experiment [6], 96%; in experiment [7], 92%; in [8], 93%. For the same compound, the residual activity in experiment [9] was 100%; in [10], 100%; in experiment [11], 84%; in experiment [12], 89%; in experiment [13], 100%; in [14] it was 79%. In addition, the residual activity in experiment [15] is 90%; in [16] it was 85%; in experiment [17] it was 50%; in experiment [18], 100%.
`COc1ccc(-c2nc(-c3ccnc(N)n3)sc2C(N)=O)c(Cl)c1`: the IC50 in experiment [1] is 6.81 nM. Moreover, the residual binding, % of control in experiment [2] stood at 99%. Besides, the residual activity in [3] turned out to be 76%; in experiment [4], 78%; in experiment [5], 88%; in [6], 100%; in [7], 0%; in experiment [8] it was 82%. In addition, the residual activity in experiment [9] is 32%; in experiment [10], 35%; in [11] it was 71%; in experiment [12], 100%; in experiment [13] it was 6.8%; in experiment [14] it was 93%. Besides, the residual activity in [15] amounted to 0.6%; in experiment [16], 93%; in experiment [17], 95%; in [18], 91%.
